From ChEMBL document CHEMBL2385035 (J Med Chem, 2013)
Active and inactive are the calls of the source. The rule behind the calls is not given here.

Key:
Mus musculus [1] = assay: In vivo inhibition of ASBT in C57BL/6J mouse assessed as increase in fecal bile acid excretion measured for 24 hrs; format: functional; conditions: Feces
Rattus norvegicus [2] = assay: Antidiabetic activity in portal vein cannulated lean Sprague-Dawley rat assessed as increase in portal vein PYY level at 10 mg/kg, po measured after 3 to 8 hrs; format: functional, organism-based; set-up: dose 10 mg/kg
Rattus norvegicus [3] = assay: In vivo inhibition of ASBT in portal vein cannulated lean Sprague-Dawley rat assessed as decrease in portal vein bile acid level at 10 mg/kg, po measured after 1 to 2 hrs relative to vehicle-treated control; format: functional, organism-based; set-up: dose 10 mg/kg
[4] = Aqueous solubility of the compound; format: physicochemical; conditions: buffer
Rattus norvegicus [5] = assay: Antidiabetic activity in Zucker diabetic fatty rat assessed as increase in total GLP-1 level at 0.05 to 10 mg/kg, po bid for 2 weeks measured on day 14 relative to vehicle-treated control; format: functional, organism-based
Procedure, shortened: (§1)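 Male ZDF rats, 8 weeks old, dosed orally twice daily for 14 days in two separate studies. Day-14 tail-vein blood sampled for HbA1c and for plasma glucose (nonfasted), insulin and total GLP-1. Compared with vehicle-treated animals, significance at p < 0.05.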

Rattus norvegicus [6] = assay: Antidiabetic activity in portal vein cannulated lean Sprague-Dawley rat assessed as increase in portal vein total GLP-1 level at 10 mg/kg, po measured after 3 to 8 hrs; format: functional, organism-based; set-up: dose 10 mg/kg
Rattus norvegicus [7] = assay: Antidiabetic activity in Zucker diabetic fatty rat assessed as increase in fecal bile acid excretion at 0.05 to 10 mg/kg, po bid for 2 weeks measured for 24 hrs post last dose relative to vehicle-treated control; format: functional, Feces; conditions: dose mg/kg 0.05-10
[8] = Apparent permeability in MDCK cells expressing MDR1 at 3 uM after 60 mins by LC-MS/MS analysis; format: ADME, cell-based, Canis lupus familiaris; conditions: dog
[9] = Cmax in Sprague-Dawley rat portal vein blood at 10 mg/kg, po; format: ADME, organism-based; set-up: dose 10 mg/kg, route oral
Procedure, shortened: (§2)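 Fed male SD rats given a single oral gavage dose of 10 mg/kg. Maximum parent drug concentration measured in portal vein blood and in systemic blood.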

[10] = biological target: T1, Ileal sodium/bile acid cotransporter (Mus musculus, UniProt P70172); assay: Inhibition of mouse ASBT expressed in HEK293 cells assessed as inhibition of [3H]-taurocholate uptake after 90 mins by scintillation counting analysis; format: cell-based
T1 sequence (P70172 whole entry): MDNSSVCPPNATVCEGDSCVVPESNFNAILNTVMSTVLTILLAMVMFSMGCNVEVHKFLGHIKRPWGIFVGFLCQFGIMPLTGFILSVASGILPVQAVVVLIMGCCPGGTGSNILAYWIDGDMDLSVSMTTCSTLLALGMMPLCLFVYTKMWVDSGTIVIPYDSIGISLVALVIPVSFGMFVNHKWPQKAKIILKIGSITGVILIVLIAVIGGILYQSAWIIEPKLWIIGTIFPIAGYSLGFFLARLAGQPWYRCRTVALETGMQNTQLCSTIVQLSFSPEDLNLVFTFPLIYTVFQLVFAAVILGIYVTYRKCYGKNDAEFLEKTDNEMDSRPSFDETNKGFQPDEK

Rattus norvegicus [11] = assay: Antidiabetic activity in Zucker diabetic fatty rat assessed as reduction in blood HbA1c level at 0.05 to 10 mg/kg, po bid for 2 weeks measured on day 14 relative to vehicle-treated control; format: functional; set-up: scale not given: the % may be the effect or the level left; conditions: dose mg/kg 0.05-10; procedure, shortened: as §1
Rattus norvegicus [12] = assay: Antidiabetic activity in Zucker diabetic fatty rat assessed as increase in plasma insulin level at 0.05 to 10 mg/kg, po bid for 2 weeks measured on day 14 relative to vehicle-treated control; format: functional, organism-based; procedure, shortened: as §1
[13] = Drug recovery in Sprague-Dawley rat feces at 10 mg/kg, po; format: ADME, organism-based; set-up: dose 10 mg/kg, route oral; conditions: read-out: Drug recovery
[14] = Half life in Sprague-Dawley rat intestine at 10 mg/kg, po; format: ADME, organism-based; set-up: dose 10 mg/kg, route oral
Mus musculus [15] = assay: In vivo inhibition of ASBT in C57BL/6J mouse assessed as increase in fecal bile acid excretion measured for 24 hrs relative to 264W94; format: functional, Feces; set-up: concentration or dose not given beside the values
[16] = Stability of the compound by glutathione trapping assay; format: physicochemical
[17] = biological target: T2, Ileal sodium/bile acid cotransporter (Rattus norvegicus, UniProt Q62633); assay: Inhibition of rat ASBT expressed in HEK293 cells assessed as inhibition of [3H]-taurocholate uptake after 90 mins by scintillation counting analysis; format: cell-based
T2 sequence (Q62633 whole entry): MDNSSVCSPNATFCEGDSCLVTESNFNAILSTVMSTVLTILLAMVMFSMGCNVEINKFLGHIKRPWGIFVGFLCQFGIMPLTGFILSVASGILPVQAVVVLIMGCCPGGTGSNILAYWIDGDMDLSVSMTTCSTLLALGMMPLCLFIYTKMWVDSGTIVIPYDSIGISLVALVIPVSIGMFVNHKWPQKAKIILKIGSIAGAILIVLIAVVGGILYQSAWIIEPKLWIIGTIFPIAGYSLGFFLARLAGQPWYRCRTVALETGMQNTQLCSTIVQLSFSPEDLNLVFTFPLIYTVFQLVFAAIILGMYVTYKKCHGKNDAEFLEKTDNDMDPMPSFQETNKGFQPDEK

Rattus norvegicus [18] = assay: Antidiabetic activity in Zucker diabetic fatty rat assessed as reduction in non-fasted plasma glucose level at 0.05 to 10 mg/kg, po bid for 2 weeks measured on day 14 relative to vehicle-treated control; format: functional; set-up: scale not given: the % may be the effect or the level left; conditions: dose mg/kg 0.05-10; procedure, shortened: as §1
Rattus norvegicus [19] = assay: Antidiabetic activity in portal vein cannulated lean Sprague-Dawley rat assessed as effect on portal vein GIP level at 10 mg/kg, po measured after 3 to 8 hrs relative to vehicle-treated control; format: functional, organism-based; set-up: dose 10 mg/kg
[20] = Cmax in Sprague-Dawley rat systemic blood at 10 mg/kg, po; format: ADME, organism-based; set-up: dose 10 mg/kg, route oral; procedure, shortened: as §2
Rattus norvegicus [21] = assay: Antidiabetic activity in Zucker diabetic fatty rat assessed as reduction in non-fasted plasma glucose level at 0.001 to 10 mg/kg, po bid for 2 weeks measured on day 14 relative to vehicle-treated control; format: functional; set-up: scale not given: the % may be the effect or the level left; conditions: dose mg/kg 0.001-10; procedure, shortened: as §1
Rattus norvegicus [22] = assay: Antidiabetic activity in Zucker diabetic fatty rat assessed as increase in plasma insulin level at 0.001 to 10 mg/kg, po bid for 2 weeks measured on day 14 relative to vehicle-treated control; format: functional, organism-based; procedure, shortened: as §1
[23] = Thermal stability of the compound; format: physicochemical
Cynomolgus monkey = assay: Cmax in cynomolgous monkey systemic blood at 3 mg/kg, po; format: ADME, organism-based, Macaca fascicularis; set-up: dose 3 mg/kg, route oral; conditions: in vivo, BLD = below limit of detection
Procedure, shortened: (§3)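 Solution dosed orally to fed SD rats (10 mg/kg), male beagle dogs (10 mg/kg) or cynomolgous monkeys (3 mg/kg). Parent compound measured in systemic circulation; rat lower limit of quantitation 1 ng/mL.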

[24] = biological target: T3, Ileal sodium/bile acid cotransporter (Homo sapiens, UniProt Q12908); assay: Inhibition of human ASBT expressed in HEK293 cells assessed as inhibition of [3H]-taurocholate uptake after 90 mins by scintillation counting analysis; format: cell-based
T3 sequence (Q12908 whole entry): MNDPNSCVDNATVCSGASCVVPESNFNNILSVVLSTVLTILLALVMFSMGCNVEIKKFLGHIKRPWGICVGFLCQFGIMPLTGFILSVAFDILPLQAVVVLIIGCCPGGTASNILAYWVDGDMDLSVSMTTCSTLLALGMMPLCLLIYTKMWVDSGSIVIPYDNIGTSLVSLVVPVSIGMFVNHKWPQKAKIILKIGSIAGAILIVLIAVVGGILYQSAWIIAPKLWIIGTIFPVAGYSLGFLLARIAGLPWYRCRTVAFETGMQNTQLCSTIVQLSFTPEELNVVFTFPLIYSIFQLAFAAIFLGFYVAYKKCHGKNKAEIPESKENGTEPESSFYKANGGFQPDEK

[25] = Aqueous solubility of the compound at pH 7.4; format: physicochemical; conditions: buffer
Rattus norvegicus [26] = assay: Antidiabetic activity in Zucker diabetic fatty rat assessed as reduction in blood HbA1c level at 0.001 to 10 mg/kg, po bid for 2 weeks measured on day 14 relative to vehicle-treated control; format: functional; set-up: scale not given: the % may be the effect or the level left; conditions: dose mg/kg 0.001-10; procedure, shortened: as §1
Rattus norvegicus [27] = assay: Antidiabetic activity in Zucker diabetic fatty rat assessed as increase in total GLP-1 level at 0.001 to 10 mg/kg, po bid for 2 weeks measured on day 14 relative to vehicle-treated control; format: functional, organism-based; procedure, shortened: as §1
[28] = Cmax in beagle dog systemic blood at 10 mg/kg, po; format: ADME, organism-based, Canis lupus familiaris; set-up: dose 10 mg/kg, route oral; procedure, shortened: as §3
Intestine = assay: Metabolic stability in Sprague-Dawley rat intestine assessed as formation of (7R,9R)-7-Butyl-7-ethyl-2-methoxy-5,5-dioxo-9-phenyl-6,7,8,9-tetrahydro-5H-5lambda(6)-thia-8-aza-benzocyclohepten-3-ol at 10 mg/kg, po after 2 to 24 hrs; format: ADME, organism-based; set-up: dose 10 mg/kg, route oral; conditions: in vivo

Question: Which ED50 (Mus musculus [1]) does the source give for `CCCC[C@]1(CC)CS(=O)(=O)c2cc(CP(=O)(O)O)c(OC)cc2[C@@H](c2ccccc2)N1` here?
Answer: Its ED50 is 0.12 mg/kg.

Question: And the Activity (Rattus norvegicus [2])?
Answer: The Activity was “Active”.

Question: What about the inhibition (Rattus norvegicus [3]) of the same compound?
Answer: The inhibition was “Active”.

Question: What about the solubility [4] of the same compound?
Answer: The solubility was at least 200 µg/mL.

Question: What about the Activity (Rattus norvegicus [5]) of the same compound?
Answer: The Activity was “Active”.

Question: What about the Activity (Rattus norvegicus [6]) of the same compound?
Answer: Its Activity is “Active”.

Question: What about the “fold change (FC)” value (Rattus norvegicus [7]) of the same compound?
Answer: The value was 7.

Question: What about the Papp at 1 h, 3 µM [8] of the same compound?
Answer: Its Papp at 1 h, 3 µM is 0.7 ×10⁻⁶ cm/s.

Question: What about the Cmax [9] of the same compound?
Answer: The Cmax was 14 ng/mL.

Question: What about the IC50 [10] of the same compound?
Answer: Its IC50 is 0.5 nM.

Question: And the Activity (Rattus norvegicus [11])?
Answer: The Activity was 1.3%.

Question: What about the Activity (Rattus norvegicus [12]) of the same compound?
Answer: Its Activity is “Active”.

Question: What about the dose excreted [13] of the same compound?
Answer: Its dose excreted is 87%.

Question: What about the half-life [14] of the same compound?
Answer: The half-life was over 12 h.

Question: And the Efficacy (Mus musculus [15])?
Answer: The Efficacy was 92%.

Question: And the Stability [16]?
Answer: The Stability was “Unstable”.

Question: And the IC50 [17]?
Answer: Its IC50 is 0.9 nM.

Question: And the Activity (Rattus norvegicus [18])?
Answer: The Activity was over 50%.

Question: What about the Activity (Rattus norvegicus [19]) of the same compound?
Answer: Its Activity is “inactive”.

Question: What about the Cmax [20] of the same compound?
Answer: The Cmax was 3 ng/mL.

Question: With `CCCC[C@]1(CC)CS(=O)(=O)c2cc(CNC(CC(=O)O)CC(=O)O)c(OC)cc2[C@@H](c2ccccc2)N1` [LINERIXIBAT] as the compound, how does the Activity (Rattus norvegicus [21]) read?
Answer: Its Activity is over 50%.

Question: What about the Activity (Rattus norvegicus [22]) of the same compound?
Answer: The Activity was “Active”.

Question: What about the ED50 (Mus musculus [1]) of the same compound?
Answer: The ED50 was 0.022 mg/kg.

Question: And the Stability [23]?
Answer: The Stability was “Stable”.

Question: What about the solubility [4] of the same compound?
Answer: The solubility was at least 200 µg/mL.

Question: And the “fold change (FC)” value (Rattus norvegicus [7])?
Answer: Its value is 7.

Question: What about the Papp at 1 h, 3 µM [8] of the same compound?
Answer: The Papp at 1 h, 3 µM was 0.7 ×10⁻⁶ cm/s.

Question: What about the Cmax [9] of the same compound?
Answer: The Cmax was 4 ng/mL.

Question: And the IC50 [10]?
Answer: Its IC50 is 2.1 nM.

Question: And the dose excreted [13]?
Answer: Its dose excreted is 98%.

Question: And the Cmax (Cynomolgus monkey)?
Answer: Its Cmax is “BLD”.

Question: And the half-life [14]?
Answer: The half-life was over 12 h.

Question: And the Efficacy (Mus musculus [15])?
Answer: Its Efficacy is 94%.

Question: What about the IC50 [17] of the same compound?
Answer: Its IC50 is 1.9 nM.

Question: And the IC50 [24]?
Answer: The IC50 was 42 nM.

Question: And the solubility [25]?
Answer: Its solubility is over 7000 µg/mL.

Question: And the Activity (Rattus norvegicus [26])?
Answer: Its Activity is 1.3%.

Question: And the Activity (Rattus norvegicus [27])?
Answer: The Activity was “Active”.

Question: And the Cmax [28]?
Answer: The Cmax was 6 ng/mL.

Question: Which results are given for `CCCC[C@]1(CC)CS(=O)(=O)c2cc(OC)c(OC)cc2[C@@H](c2ccccc2)N1`?
Answer: ED50 (Mus musculus [1]): 0.13 mg/kg; Papp at 1 h, 3 µM [8]: 10.7 ×10⁻⁶ cm/s; Cmax [9]: 100 ng/mL; IC50 [10]: 3 nM; dose excreted [13]: 3%; Efficacy (Mus musculus [15]): 100%; IC50 [17]: 22 nM; IC50 [24]: 180 nM; Cmax [20]: 19 ng/mL; Stability (Intestine): Unstable
